Assay type in all cases: cell-based
The target of test [1] is T1, Short transient receptor potential channel 6 (Mus musculus) (UniProt Q61143).
T1 sequence (whole entry): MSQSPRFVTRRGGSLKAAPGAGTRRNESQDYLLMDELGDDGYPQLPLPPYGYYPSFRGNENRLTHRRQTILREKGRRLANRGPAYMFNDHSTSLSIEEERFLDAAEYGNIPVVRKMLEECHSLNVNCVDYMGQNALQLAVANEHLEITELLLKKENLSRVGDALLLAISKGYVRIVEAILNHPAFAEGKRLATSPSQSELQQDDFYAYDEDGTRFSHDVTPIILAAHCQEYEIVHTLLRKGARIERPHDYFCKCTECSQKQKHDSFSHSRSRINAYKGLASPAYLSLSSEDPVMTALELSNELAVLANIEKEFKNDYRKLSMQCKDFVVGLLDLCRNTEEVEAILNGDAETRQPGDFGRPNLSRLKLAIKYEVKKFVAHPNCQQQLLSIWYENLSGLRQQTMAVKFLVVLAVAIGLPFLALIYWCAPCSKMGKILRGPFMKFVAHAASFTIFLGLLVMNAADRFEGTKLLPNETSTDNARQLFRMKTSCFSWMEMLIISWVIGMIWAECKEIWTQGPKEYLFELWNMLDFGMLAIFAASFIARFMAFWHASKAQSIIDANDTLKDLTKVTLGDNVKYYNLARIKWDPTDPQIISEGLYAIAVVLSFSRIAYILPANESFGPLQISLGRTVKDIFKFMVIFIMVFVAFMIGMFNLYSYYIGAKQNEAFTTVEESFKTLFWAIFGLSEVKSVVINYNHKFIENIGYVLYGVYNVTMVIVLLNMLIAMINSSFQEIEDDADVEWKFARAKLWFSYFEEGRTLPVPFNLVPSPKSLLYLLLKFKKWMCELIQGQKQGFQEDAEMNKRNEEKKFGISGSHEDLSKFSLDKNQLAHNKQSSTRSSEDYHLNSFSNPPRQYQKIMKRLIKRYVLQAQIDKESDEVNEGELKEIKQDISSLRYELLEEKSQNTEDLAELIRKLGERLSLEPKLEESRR
In words: Antagonist activity at mouse TRPC6 expressed in HEK293 cells co-expressing Gq11-PLCbeta fused M5 receptor assessed as channel desensitization at 20 to 100 uM at +80 mV in presence of 0.1 mM Ca2+ by whole cell patch-clamp method. The gist of the method: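 Whole-cell clamp of TRPC6/M5 or TRPC7 HEK293 cells with 0.1 mM Ca2+ bath and 400 nM free Ca2+ pipette. Ramps +100 to −100 mV every 1 s. Increasing concentrations given consecutively by perfusion (TRPC6 highest 20–100 μM; TRPC7 up to 30 μM). Currents at positive and negative potentials followed for desensitization.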
On the technique in general: In patch-clamp work, channel activity is measured electrically.

In test [2] the target is Transient receptor potential cation channel subfamily V member 4 (Homo sapiens) (UniProt Q9HBA0). The test can be described thus: Agonist activity at human TRPV4 expressed in HEK293 cells assessed as increase in intracellular calcium level at 33 uM measured for 2.5 mins by Fluo-8-AM dye based fluorescence assay.
Test [3] deals with T2, Short transient receptor potential channel 6 (Mus musculus, UniProt Q61143).
T2 sequence (Q61143 whole entry): T1 sequence (whole entry)
In words: Agonist activity at mouse TRPC6 expressed in HEK293 cells co-expressing Gq11-PLCbeta fused M5 receptor assessed as increase in intracellular calcium level measured for 2.5 mins by Fluo-8-AM dye-based fluorescence assay. To be noted: read-out: EC50. Background: Calcium flux is commonly read through the fluorescence of an indicator in the cells.

The target of test [4] is T3, Short transient receptor potential channel 3 (Homo sapiens, UniProt Q13507).
T3 sequence (Q13507 whole entry): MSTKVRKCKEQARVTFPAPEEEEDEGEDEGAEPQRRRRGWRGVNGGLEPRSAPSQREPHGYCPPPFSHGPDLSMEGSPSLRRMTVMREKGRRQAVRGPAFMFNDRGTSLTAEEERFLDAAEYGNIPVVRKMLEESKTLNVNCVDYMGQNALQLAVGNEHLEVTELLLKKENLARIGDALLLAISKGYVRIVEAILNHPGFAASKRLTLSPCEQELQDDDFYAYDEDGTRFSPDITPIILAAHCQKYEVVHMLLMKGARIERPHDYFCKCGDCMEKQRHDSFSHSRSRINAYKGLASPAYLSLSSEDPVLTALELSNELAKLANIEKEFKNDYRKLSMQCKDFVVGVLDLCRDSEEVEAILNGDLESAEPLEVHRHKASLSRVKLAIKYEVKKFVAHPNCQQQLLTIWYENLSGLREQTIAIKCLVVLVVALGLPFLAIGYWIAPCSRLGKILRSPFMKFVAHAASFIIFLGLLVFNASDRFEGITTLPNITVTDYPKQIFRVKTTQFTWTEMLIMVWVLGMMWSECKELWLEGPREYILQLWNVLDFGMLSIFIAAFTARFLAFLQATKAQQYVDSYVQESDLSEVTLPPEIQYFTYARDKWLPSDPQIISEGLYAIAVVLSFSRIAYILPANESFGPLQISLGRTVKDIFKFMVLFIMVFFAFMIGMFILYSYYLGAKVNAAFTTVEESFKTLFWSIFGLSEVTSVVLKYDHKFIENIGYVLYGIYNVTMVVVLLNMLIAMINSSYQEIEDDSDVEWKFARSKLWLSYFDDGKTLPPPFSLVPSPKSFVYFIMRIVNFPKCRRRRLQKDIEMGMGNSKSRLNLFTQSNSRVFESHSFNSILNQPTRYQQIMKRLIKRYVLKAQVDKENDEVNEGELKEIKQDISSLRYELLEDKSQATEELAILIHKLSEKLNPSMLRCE
The test can be described thus: Agonist activity at human TRPC3 expressed in HEK293 cells assessed as induction of membrane depolarization measured for 2.5 mins in presence of 0.5 mM Ca2+ by FLIPR membrane potential dye-based fluorescence assay. The gist of the method:
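HEK293 cells stably expressing human TRPC3, run on a FlexStation at 32 °C. Loaded with FMP dye, or Fluo-type Ca2+ dye with 2 mM probenecid. Extracellular NaCl/HEPES saline, pH 7.4, with 2 mM Ca2+ (standard) or 0.5 mM Ca2+. Read as F/F0. In 0.5 mM Ca2+, FMP EC50 from a Hill fit, n = 6.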

Broadly, the EC50 is the concentration that produces a half-maximal response.

Activity calls are given as the source filed them. The rule behind the calls is not given here.

Chain of Transient receptor potential cation channel subfamily V member 4 (Homo sapiens) (Q9HBA0 whole entry): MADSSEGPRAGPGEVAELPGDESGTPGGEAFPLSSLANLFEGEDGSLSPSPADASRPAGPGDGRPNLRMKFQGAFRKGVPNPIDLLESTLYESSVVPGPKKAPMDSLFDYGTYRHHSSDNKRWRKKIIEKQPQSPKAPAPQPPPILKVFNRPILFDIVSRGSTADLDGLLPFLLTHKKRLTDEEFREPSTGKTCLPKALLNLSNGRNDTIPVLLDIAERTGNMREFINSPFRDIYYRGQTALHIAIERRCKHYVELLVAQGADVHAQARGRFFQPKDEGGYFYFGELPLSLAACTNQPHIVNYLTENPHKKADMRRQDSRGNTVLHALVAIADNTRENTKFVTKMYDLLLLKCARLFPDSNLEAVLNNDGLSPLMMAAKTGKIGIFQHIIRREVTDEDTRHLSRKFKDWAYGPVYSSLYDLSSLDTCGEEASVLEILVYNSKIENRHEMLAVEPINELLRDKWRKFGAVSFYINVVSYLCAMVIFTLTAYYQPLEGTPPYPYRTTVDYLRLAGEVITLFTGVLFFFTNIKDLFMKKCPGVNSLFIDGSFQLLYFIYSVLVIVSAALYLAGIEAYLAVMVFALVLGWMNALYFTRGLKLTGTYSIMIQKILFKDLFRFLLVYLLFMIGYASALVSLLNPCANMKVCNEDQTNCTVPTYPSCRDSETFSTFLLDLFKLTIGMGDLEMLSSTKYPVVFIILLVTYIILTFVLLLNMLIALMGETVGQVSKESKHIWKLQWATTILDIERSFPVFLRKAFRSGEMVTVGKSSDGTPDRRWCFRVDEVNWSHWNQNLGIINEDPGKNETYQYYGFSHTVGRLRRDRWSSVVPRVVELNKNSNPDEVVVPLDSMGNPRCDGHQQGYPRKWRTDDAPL

Consider `Cc1nn2c(O)cc(C3CCN(C(=O)OCc4ccccc4)CC3)nc2c1-c1ccc(Cl)cc1`, for which the result in test [1] and in test [2] was inactive. The concentration giving a half-maximal response (EC50) was found to be 7.79 µM in test [3] and 0.138 µM in test [4].

Consider `Cc1nn2c(O)cc(C3CCN(C(=O)OCc4ccccc4)CC3)nc2c1-c1ccc(F)cc1`, for which the result in test [1] and in test [2] was inactive. For the same compound, the values for the EC50 in test [3] and in test [4] were 3.91 µM and 0.236 µM, respectively.

For `CCOC(=O)N1CCC(c2cc(O)n3nc(C)c(-c4ccc(F)cc4)c3n2)CC1`, the result in test [1] and in test [2] was inactive. The EC50 is 4.66 µM in test [3] and 0.45 µM in test [4].

For `CCOC(=O)N1CCC(c2cc(O)n3nc(C)c(-c4ccc(C(F)(F)F)cc4)c3n2)CC1`, the result in test [1] and in test [2] was inactive.

Source of the values: ChEMBL document CHEMBL4014306, “Pyrazolopyrimidines as Potent Stimulators for Transient Receptor Potential Canonical 3/6/7 Channels” (J Med Chem, 2017).
